Here are results for 6 compounds from ChEMBL document CHEMBL1142154, “High-level vancomycin-resistant Staphylococcus aureus isolates associated with a polymicrobial biofilm” (2007).

For orientation: MIC means the least concentration at which growth counts as inhibited. Lower therefore signals inhibition by little substance.

In brackets after ≈: the same amount, converted by molar mass.

Common to all, as to format: functional
Assay [1] concerns Staphylococcus aureus. Kind of assay: Antibacterial activity against methicillin-resistant Staphylococcus aureus isolate 5735. The method, boiled down:
(§1)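 MICs by broth microdilution in cation-adjusted Mueller-Hinton broth, following CLSI guidelines. Test isolates were clinical VRE (E. faecium), MRSA and VRSA recovered from patient sites or from nephrostomy tube biofilm. Biofilm isolates were obtained by PBS lumen washes of tube segments, dilution in Butterfield buffer and plating on selective and blood agars at 35°C for 24 to 48 h.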

The test system of assay [2] is Staphylococcus aureus. Kind of assay: Antibacterial activity against methicillin-resistant Staphylococcus aureus isolate 5736. The method, boiled down: as §1
For assay [3], the system named is Enterococcus faecium. The experiment in a line: Antibacterial activity against Enterococcus faecium isolate 5749.
Assay [4] has as its system Staphylococcus aureus. The experiment in a line: Antibacterial activity against methicillin-resistant Staphylococcus aureus isolate 5733. A digest of the protocol:
as §1

Assay [5] deals with Enterococcus faecium. Kind of assay: Antibacterial activity against Enterococcus faecium isolate 5752. The method, boiled down:
as §1

Assay [6] has as its system Enterococcus faecalis. Kind of assay: Antibacterial activity against Enterococcus faecalis isolate 5745.
Assay [7] concerns Enterococcus faecium. The experiment in a line: Antibacterial activity against Enterococcus faecium isolate 5750.
Assay [8] deals with Staphylococcus aureus. The experiment in a line: Antibacterial activity against methicillin-resistant Staphylococcus aureus isolate 5739. A digest of the protocol:
as §1

The test system of assay [9] is Staphylococcus aureus. The experiment in a line: Antibacterial activity against vancomycin-resistant Staphylococcus aureus isolate 5734. A digest of the protocol:
as §1

Assay [10] concerns Staphylococcus aureus. The experiment in a line: Antibacterial activity against vancomycin-resistant Staphylococcus aureus isolate 595. A digest of the protocol: as §1
The subject of assay [11] is Staphylococcus aureus. The experiment in a line: Antibacterial activity against methicillin-resistant Staphylococcus aureus isolate 5737. A digest of the protocol:
as §1

Assay [12] deals with Enterococcus faecium. Kind of assay: Antibacterial activity against Enterococcus faecium isolate 2547. The method, boiled down:
as §1

Assay [13] has as its system Enterococcus faecalis. The experiment in a line: Antibacterial activity against Enterococcus faecalis isolate 5742.
Assay [14] has as its system Enterococcus faecium. Kind of assay: Antibacterial activity against Enterococcus faecium isolate 5753.
Assay [15] has as its system Staphylococcus aureus. The experiment in a line: Antibacterial activity against vancomycin-resistant Staphylococcus aureus isolate 2514. The method, boiled down:
as §1

The subject of assay [16] is Enterococcus faecium. Kind of assay: Antibacterial activity against Enterococcus faecium isolate 5751.
Assay [17] deals with Staphylococcus aureus. The experiment in a line: Antibacterial activity against methicillin-resistant Staphylococcus aureus isolate 2513. The method, boiled down:
as §1

Assay [18] concerns Enterococcus faecalis. The experiment in a line: Antibacterial activity against Enterococcus faecalis isolate 5744.
For assay [19], the system named is Enterococcus faecalis. The experiment in a line: Antibacterial activity against Enterococcus faecalis isolate 5746.
The subject of assay [20] is Staphylococcus aureus. The experiment in a line: Antibacterial activity against methicillin-resistant Staphylococcus aureus isolate 2530. The method, boiled down: as §1
The test system of assay [21] is Enterococcus faecalis. Kind of assay: Antibacterial activity against Enterococcus faecalis isolate 5743.

As for `C[C@H]1c2cccc(O)c2C(=O)C2=C(O)[C@]3(O)C(=O)C(C(N)=O)=C(O)[C@@H](N(C)C)[C@@H]3[C@@H](O)[C@@H]21.O` [DOXYCYCLINE], the MIC in the assay on Staphylococcus aureus [1] worked out at 4 µg/mL; against Staphylococcus aureus [2] it was 4 µg/mL; against Enterococcus faecium [3], 8 µg/mL; in the assay with Staphylococcus aureus [4] it was 4 µg/mL; with Enterococcus faecium [5], 16 µg/mL; with Enterococcus faecalis [6] it was 4 µg/mL. Moreover, the MIC with Enterococcus faecium [7] was 16 µg/mL; against Staphylococcus aureus [8], not above 0.25 µg/mL; in the assay on Staphylococcus aureus [9], 8 µg/mL; with Staphylococcus aureus [10], 4 µg/mL; with Staphylococcus aureus [11] it was 0.5 µg/mL; in the assay with Enterococcus faecium [12], 16 µg/mL. Besides, the MIC is 4 µg/mL against Enterococcus faecalis [13]; 8 µg/mL against Enterococcus faecium [14]; 4 µg/mL in the assay with Staphylococcus aureus [15]; 16 µg/mL with Enterococcus faecium [16]; not above 0.25 µg/mL against Staphylococcus aureus [17]; 8 µg/mL against Enterococcus faecalis [18]. Also, the MIC in the assay with Enterococcus faecalis [19] was not above 0.25 µg/mL; in the assay with Staphylococcus aureus [20], not above 0.25 µg/mL; with Enterococcus faecalis [21] it was 4 µg/mL.
Consider `CN(C)[C@@H]1C(O)=C(C(N)=O)C(=O)[C@@]2(O)C(O)=C3C(=O)c4c(O)cccc4[C@@](C)(O)[C@H]3C[C@@H]12` [TETRACYCLINE], for which the MIC is 8 µg/mL (≈ 18 µM) in the assay on Staphylococcus aureus [1]; 8 µg/mL (≈ 18 µM) with Staphylococcus aureus [2]; more than 16 µg/mL in the assay on Enterococcus faecium [3]; 8 µg/mL (≈ 18 µM) in the assay with Staphylococcus aureus [4]; more than 16 µg/mL against Enterococcus faecium [5]; more than 16 µg/mL in the assay on Enterococcus faecalis [6]. Further, the MIC was more than 16 µg/mL in the assay with Enterococcus faecium [7]; not above 0.5 µg/mL with Staphylococcus aureus [8]; 16 µg/mL (≈ 36 µM) in the assay with Staphylococcus aureus [9]; more than 16 µg/mL in the assay on Staphylococcus aureus [10]; not above 0.5 µg/mL against Staphylococcus aureus [11]; more than 16 µg/mL against Enterococcus faecium [12]. The MIC against Enterococcus faecalis [13] is more than 16 µg/mL; in the assay on Enterococcus faecium [14], more than 16 µg/mL; with Staphylococcus aureus [15] it was more than 16 µg/mL; against Enterococcus faecium [16], more than 16 µg/mL; against Staphylococcus aureus [17], not above 0.5 µg/mL; in the assay on Enterococcus faecalis [18], more than 16 µg/mL. Further, the minimum inhibitory concentration (MIC) against Enterococcus faecalis [19] is not above 0.5 µg/mL; against Staphylococcus aureus [20], not above 0.5 µg/mL; against Enterococcus faecalis [21] it was more than 16 µg/mL.
For `Cc1onc(-c2ccccc2)c1C(=O)N[C@@H]1C(=O)N2[C@@H]1SC(C)(C)[C@@H]2C(=O)O` [OXACILLIN], the MIC with Staphylococcus aureus [1], in the assay with Staphylococcus aureus [2], in the assay on Staphylococcus aureus [4], in the assay on Staphylococcus aureus [8], against Staphylococcus aureus [9] and against Staphylococcus aureus [10] was more than 16 µg/mL in each case. For the same compound, the MIC in the assay on Staphylococcus aureus [11], against Staphylococcus aureus [15], in the assay with Staphylococcus aureus [17] and in the assay with Staphylococcus aureus [20] was more than 16 µg/mL each time.
Turning to `CO[C@H]1/C=C/O[C@@]2(C)Oc3c(C)c(O)c4c(O)c(c(/C=N/N5CCN(C)CC5)c(O)c4c3C2=O)NC(=O)/C(C)=C\C=C\[C@H](C)[C@H](O)[C@@H](C)[C@@H](O)[C@@H](C)[C@H](OC(C)=O)[C@@H]1C` [RIFAMPIN], the MIC against Enterococcus faecium [3] was more than 4 µg/mL; with Enterococcus faecium [5] it was more than 4 µg/mL; in the assay on Enterococcus faecalis [6], 1 µg/mL (≈ 1.22 µM); against Enterococcus faecium [7], 4 µg/mL (≈ 4.86 µM); against Enterococcus faecium [12] it was more than 4 µg/mL; in the assay with Enterococcus faecalis [13], 1 µg/mL (≈ 1.22 µM). Moreover, the MIC with Enterococcus faecium [14] is more than 4 µg/mL; in the assay with Enterococcus faecium [16] it was more than 4 µg/mL; against Enterococcus faecalis [18], 0.5 µg/mL (≈ 0.608 µM); against Enterococcus faecalis [19] it was 2 µg/mL (≈ 2.43 µM); with Enterococcus faecalis [21], 1 µg/mL (≈ 1.22 µM).
Regarding `CC[C@H]1OC(=O)[C@H](C)[C@@H](O[C@H]2C[C@@](C)(OC)[C@@H](O)[C@H](C)O2)[C@H](C)[C@@H](O[C@@H]2O[C@H](C)C[C@H](N(C)C)[C@H]2O)[C@](C)(O)C[C@@H](C)C(=O)[C@H](C)[C@@H](O)[C@]1(C)O` [ERYTHROMYCIN], the MIC with Staphylococcus aureus [1], with Staphylococcus aureus [2], against Enterococcus faecium [3], with Staphylococcus aureus [4], in the assay on Enterococcus faecium [5] and against Enterococcus faecalis [6] was more than 8 µg/mL throughout. In addition, the MIC with Enterococcus faecium [7], against Staphylococcus aureus [8], in the assay with Staphylococcus aureus [9], against Staphylococcus aureus [10], with Staphylococcus aureus [11] and with Enterococcus faecium [12] was more than 8 µg/mL each time. The MIC with Enterococcus faecalis [13], in the assay with Enterococcus faecium [14], against Staphylococcus aureus [15], with Enterococcus faecium [16], in the assay on Staphylococcus aureus [17] and in the assay with Enterococcus faecalis [18] was more than 8 µg/mL throughout. Also, the minimal inhibitory concentration (MIC) against Enterococcus faecalis [19], in the assay with Staphylococcus aureus [20] and with Enterococcus faecalis [21] was more than 8 µg/mL throughout.
Regarding GENTAMICIN, the MIC is 16 µg/mL in the assay on Staphylococcus aureus [1]; more than 64 µg/mL against Staphylococcus aureus [2]; more than 64 µg/mL against Staphylococcus aureus [4]; more than 64 µg/mL in the assay on Staphylococcus aureus [8]; more than 64 µg/mL in the assay on Staphylococcus aureus [9]; 32 µg/mL against Staphylococcus aureus [10]. In addition, the MIC with Staphylococcus aureus [11] was more than 64 µg/mL; against Staphylococcus aureus [15] it was 64 µg/mL; in the assay on Staphylococcus aureus [17], less than 4 µg/mL; with Staphylococcus aureus [20], less than 4 µg/mL.
